In brackets after ≈: the same amount, converted by molar mass.
Tests used:
Assay type in all cases: functional
Staphylococcus aureus [1] = test: Antibacterial activity against erythromycin-susceptible Staphylococcus aureus ATCC 29213 by broth microdilution method
Summary of the method: (§1)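 MIC by broth microdilution following CLSI recommendations. Clinical isolates were identified by 16S rDNA sequencing and labeled by genotype and phenotype. S. aureus ATCC 29213 and S. pneumoniae ATCC 49619 served as control strains, with azithromycin and clarithromycin as reference agents.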

Streptococcus pyogenes [2] = test: Antibacterial activity against erythromycin-susceptible Streptococcus pyogenes A3 by broth microdilution method; summary of the method: as §1
[3] = system: Staphylococcus epidermidis; test: Antibacterial activity against methicillin-resistant, constitutive MLS-resistant Staphylococcus epidermidis E 2 by broth microdilution method
Summary of the method: (§2)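 Clinical isolates confirmed by 16S rDNA sequencing. MIC determined by broth microdilution following CLSI recommendations. Quality-control strains were S. aureus ATCC 29213 and S. pneumoniae ATCC 49619. Azithromycin and clarithromycin were run in parallel as reference agents.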

Streptococcus pneumoniae [4] = test: Antibacterial activity against penicillin-susceptible, constitutive MLS-resistant Streptococcus pneumoniae PU 27 expressing erm gene by broth microdilution method; summary of the method: as §2
Streptococcus pneumoniae [5] = test: Antibacterial activity against erythromycin-sensitive Streptococcus pneumoniae ATCC 49619 by broth microdilution method; summary of the method: as §1
[6] = system: Streptococcus dysgalactiae; test: Antibacterial activity against erythromycin-resistant Streptococcus dysgalactiae A1 expressing efflux pump by broth microdilution method; summary of the method: as §2
Streptococcus pneumoniae [7] = test: Antibacterial activity against penicillin-susceptible Streptococcus pneumoniae PU 09 expressing mef gene by broth microdilution method; summary of the method: as §1
Staphylococcus aureus [8] = test: Antibacterial activity against methicillin-resistant, inducible MLS-resistant Staphylococcus aureus PU 32 expressing ermA gene by broth microdilution method; summary of the method: as §2
Streptococcus pneumoniae [9] = test: Antibacterial activity against penicillin-resistant, constitutive MLS-resistant Streptococcus pneumoniae PU 11 expressing erm and mef genes by broth microdilution method; summary of the method: as §2
[10] = system: Staphylococcus epidermidis; test: Antibacterial activity against methicillin-susceptible, inducible MLS-resistant Staphylococcus epidermidis E 1 by broth microdilution method; summary of the method: as §2
Staphylococcus hominis = test: Antibacterial activity against methicillin-resistant, inducible MLS-resistant, coagulase-deficient Staphylococcus hominis E 3 by broth microdilution method; summary of the method: as §2
Streptococcus pyogenes [11] = test: Antibacterial activity against constitutive MLS-resistant Streptococcus pyogenes A2 by broth microdilution method; summary of the method: as §2
[12] = system: Staphylococcus haemolyticus; test: Antibacterial activity against methicillin-resistant, constitutive MLS-resistant, coagulase-deficient Staphylococcus haemolyticus PU 19 expressing ermA gene by broth microdilution method; summary of the method: as §2
Staphylococcus aureus [13] = test: Antibacterial activity against methicillin-resistant, constitutive MLS-resistant Staphylococcus aureus PU 20 expressing ermC gene by broth microdilution method; summary of the method: as §2
Staphylococcus aureus [14] = test: Antibacterial activity against methicillin-sensitive, inducible MLS-resistant Staphylococcus aureus PU 64 expressing ermA gene by broth microdilution method; summary of the method: as §2

Compound	MIC (Staphylococcus aureus [1])	MIC (Streptococcus pyogenes [2])	MIC [3]	MIC (Streptococcus pneumoniae [4])	MIC (Streptococcus pneumoniae [5])	MIC [6]	MIC (Streptococcus pneumoniae [7])	MIC (Staphylococcus aureus [8])	MIC (Streptococcus pneumoniae [9])	MIC [10]	MIC (Staphylococcus hominis)	MIC (Streptococcus pyogenes [11])	MIC [12]	MIC (Staphylococcus aureus [13])	MIC (Staphylococcus aureus [14])
CC[C@H]1OC(=O)[C@H](C)C(=O)[C@H](C)[C@@H](O[C@@H]2O[C@H](C)C[C@H](N(C)C)[C@H]2O)[C@](C)(OC)C[C@@H](C)/C(=N\OCC#Cc2ccc(-c3ccccn3)s2)[C@H](C)[C@H]2OC(=O)O[C@@]21C	1 µg/mL (≈ 1.21 µM)	0.125 µg/mL (≈ 0.151 µM)	128 µg/mL (≈ 155 µM)	0.25 µg/mL (≈ 0.303 µM)	≤ 0.008 µg/mL	2 µg/mL (≈ 2.42 µM)	2 µg/mL (≈ 2.42 µM)	1 µg/mL (≈ 1.21 µM)	32 µg/mL (≈ 38.7 µM)	4 µg/mL (≈ 4.84 µM)	8 µg/mL (≈ 9.68 µM)	32 µg/mL (≈ 38.7 µM)			
CC[C@H]1OC(=O)[C@H](C)C(=O)[C@H](C)[C@@H](O[C@@H]2O[C@H](C)C[C@H](N(C)C)[C@H]2O)[C@](C)(OC)C[C@@H](C)/C(=N\OCC#Cc2ccccn2)[C@H](C)[C@H]2OC(=O)O[C@@]21C	0.064 µg/mL (≈ 0.086 µM)	≤ 0.008 µg/mL	> 256 µg/mL	0.5 µg/mL (≈ 0.672 µM)	≤ 0.008 µg/mL	0.064 µg/mL (≈ 0.086 µM)	0.25 µg/mL (≈ 0.336 µM)	0.125 µg/mL (≈ 0.168 µM)	128 µg/mL (≈ 172 µM)	0.125 µg/mL (≈ 0.168 µM)	0.125 µg/mL (≈ 0.168 µM)	128 µg/mL (≈ 172 µM)	> 256 µg/mL		
CC[C@H]1OC(=O)[C@H](C)C(=O)[C@H](C)[C@@H](O[C@@H]2O[C@H](C)C[C@H](N(C)C)[C@H]2O)[C@](C)(OC)C[C@@H](C)/C(=N\OCC#Cc2cnc3ccccc3c2)[C@H](C)[C@H]2OC(=O)O[C@@]21C	0.25 µg/mL (≈ 0.315 µM)	≤ 0.008 µg/mL	> 256 µg/mL	0.5 µg/mL (≈ 0.63 µM)	≤ 0.008 µg/mL	0.5 µg/mL (≈ 0.63 µM)	0.5 µg/mL (≈ 0.63 µM)	0.5 µg/mL (≈ 0.63 µM)	64 µg/mL (≈ 80.6 µM)	0.25 µg/mL (≈ 0.315 µM)	0.25 µg/mL (≈ 0.315 µM)	64 µg/mL (≈ 80.6 µM)	128 µg/mL (≈ 161 µM)	128 µg/mL (≈ 161 µM)	0.25 µg/mL (≈ 0.315 µM)
CC[C@H]1OC(=O)[C@H](C)[C@@H](O[C@H]2C[C@@](C)(OC)[C@@H](O)[C@H](C)O2)[C@H](C)[C@@H](O[C@@H]2O[C@H](C)C[C@H](N(C)C)[C@H]2O)[C@](C)(OC)C[C@@H](C)C(=O)[C@H](C)[C@@H](O)[C@]1(C)O [CLARITHROMYCIN]	0.25 µg/mL (≈ 0.334 µM)	0.032 µg/mL (≈ 0.0428 µM)	> 256 µg/mL	1 µg/mL (≈ 1.34 µM)	0.032 µg/mL (≈ 0.0428 µM)	8 µg/mL (≈ 10.7 µM)	4 µg/mL (≈ 5.35 µM)	1 µg/mL (≈ 1.34 µM)	> 256 µg/mL	> 256 µg/mL	> 256 µg/mL	> 256 µg/mL	> 256 µg/mL	> 256 µg/mL	2 µg/mL (≈ 2.67 µM)
CC[C@H]1OC(=O)[C@H](C)C(=O)[C@H](C)[C@@H](O[C@@H]2O[C@H](C)C[C@H](N(C)C)[C@H]2O)[C@](C)(OC)C[C@@H](C)/C(=N\OCC#Cc2cccnc2)[C@H](C)[C@H]2OC(=O)O[C@@]21C	0.064 µg/mL (≈ 0.086 µM)	≤ 0.008 µg/mL	256 µg/mL (≈ 344 µM)	0.25 µg/mL (≈ 0.336 µM)	≤ 0.008 µg/mL	0.125 µg/mL (≈ 0.168 µM)	0.25 µg/mL (≈ 0.336 µM)	0.125 µg/mL (≈ 0.168 µM)	128 µg/mL (≈ 172 µM)	0.125 µg/mL (≈ 0.168 µM)	0.125 µg/mL (≈ 0.168 µM)	64 µg/mL (≈ 86 µM)	> 256 µg/mL		
CC[C@H]1OC(=O)[C@H](C)C(=O)[C@H](C)[C@@H](O[C@@H]2O[C@H](C)C[C@H](N(C)C)[C@H]2O)[C@](C)(OC)C[C@@H](C)/C(=N\OCC#Cc2ccc3ncccc3c2)[C@H](C)[C@H]2OC(=O)O[C@@]21C	0.125 µg/mL (≈ 0.157 µM)	≤ 0.008 µg/mL	> 256 µg/mL	0.25 µg/mL (≈ 0.315 µM)	0.016 µg/mL (≈ 0.0202 µM)	0.25 µg/mL (≈ 0.315 µM)	0.25 µg/mL (≈ 0.315 µM)	0.125 µg/mL (≈ 0.157 µM)	64 µg/mL (≈ 80.6 µM)	0.032 µg/mL (≈ 0.0403 µM)	0.125 µg/mL (≈ 0.157 µM)	64 µg/mL (≈ 80.6 µM)	64 µg/mL (≈ 80.6 µM)	64 µg/mL (≈ 80.6 µM)	0.125 µg/mL (≈ 0.157 µM)
CC[C@H]1OC(=O)[C@H](C)C(=O)[C@H](C)[C@@H](O[C@@H]2O[C@H](C)C[C@H](N(C)C)[C@H]2O)[C@](C)(OC)C[C@@H](C)/C(=N\OC/C=C/c2cnc3ccccc3c2)[C@H](C)[C@H]2OC(=O)O[C@@]21C	0.25 µg/mL (≈ 0.314 µM)	≤ 0.008 µg/mL	> 256 µg/mL	0.125 µg/mL (≈ 0.157 µM)	0.016 µg/mL (≈ 0.0201 µM)	0.25 µg/mL (≈ 0.314 µM)	0.25 µg/mL (≈ 0.314 µM)	0.5 µg/mL (≈ 0.628 µM)	32 µg/mL (≈ 40.2 µM)	0.032 µg/mL (≈ 0.0402 µM)	0.064 µg/mL (≈ 0.0804 µM)	32 µg/mL (≈ 40.2 µM)	> 256 µg/mL	> 256 µg/mL	0.064 µg/mL (≈ 0.0804 µM)
CC[C@H]1OC(=O)[C@H](C)C(=O)[C@H](C)[C@@H](O[C@@H]2O[C@H](C)C[C@H](N(C)C)[C@H]2O)[C@](C)(OC)C[C@@H](C)/C(=N\OCC#Cc2ccc(C(=O)c3ccccc3)s2)[C@H](C)[C@H]2OC(=O)O[C@@]21C	2 µg/mL (≈ 2.34 µM)	0.064 µg/mL (≈ 0.075 µM)	128 µg/mL (≈ 150 µM)	1 µg/mL (≈ 1.17 µM)	0.125 µg/mL (≈ 0.147 µM)	2 µg/mL (≈ 2.34 µM)	2 µg/mL (≈ 2.34 µM)	2 µg/mL (≈ 2.34 µM)	64 µg/mL (≈ 75 µM)	2 µg/mL (≈ 2.34 µM)	2 µg/mL (≈ 2.34 µM)	32 µg/mL (≈ 37.5 µM)	128 µg/mL (≈ 150 µM)		

— ChEMBL document CHEMBL2311404, “Synthesis, antibacterial activity and docking of 14-membered 9-O-(3-arylalkyl) oxime 11,12-cyclic carbonate ketolides” (2013)
